Assay results: ChEMBL document CHEMBL3856227, “Identification of the first small-molecule inhibitor of the REV7 DNA repair protein interaction” (Bioorg Med Chem, 2016)
The source made the active and inactive calls. The rule behind the calls is not given here.

Assays:
Homo sapiens [1] = species on record: Homo sapiens; experiment: Binding affinity to biotin-Avi-tagged REV3L (1846 to 1898 residues)/His-tagged REV7 R124A mutant complex (unknown origin) expressed in Escherichia coli BL21(DE3) at 5 uM incubated for 20 hrs by pulldown assay
Outline: (§1)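 Complex at 1 µM (biotin-AviTag-REV3L(1846–1898) co-expressed with His-REV7(R124A), Ni-purified) with 0.5% DMSO, compound (50 µM) or REV3L(1875–1895) peptide (5 µM) in 50 mM HEPES pH 7.4, 150 mM NaCl, 0.1% Tween 20. Shaken at 1500 rpm, 4 °C, 20 h. Streptavidin agarose then added for 4 h. Beads washed, heat-eluted, run on SDS gel, stained. Duplicates.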

Homo sapiens [2] = species on record: Homo sapiens; experiment: Binding affinity to biotin-Avi-tagged REV3L (1846 to 1898 residues)/His-tagged REV7 R124A mutant complex (unknown origin) expressed in Escherichia coli BL21(DE3) at 50 uM incubated for 20 hrs by pulldown assay; outline: as §1
Homo sapiens [3] = species on record: Homo sapiens; experiment: Destabilization of biotin-Avi-tagged REV3L (1846 to 1898 residues)/His-tagged REV7 R124A mutant complex (unknown origin) expressed in Escherichia coli BL21(DE3) incubated for 4 hrs by SYPRO orange dye based RT-PCR analysis
Outline: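 His-REV7(R124A)/REV3L complex at 5 µM in 25 mM HEPES, 100 mM NaCl, pH 7.3 with SYPRO orange 1:2000. Compound at 500 µM final (10 mM DMSO stock) or DMSO, duplicate, 4 h at room temperature. Ramp 25 to 95 °C at 1 °C/min, ex 492/em 610 nm. Tm taken as inflection point of Boltzmann sigmoid fit.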

Homo sapiens [4] = species on record: Homo sapiens; experiment: Inhibition of C-terminal biotin-tagged REV3L (1875 to 1895 residues) binding to REV3L (1846 to 1898 residues)/His-tagged REV7 R124A mutant complex (unknown origin) expressed in Escherichia coli BL21(DE3) […] by alphascreen assay
HeLa [5] = experiment: Cytotoxicity in human HeLa cells assessed as decrease in cell viability at 75 uM after 3 days by alamar blue assay; type: functional, cell-based
Outline: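 HeLa cells at 1000/well, attached overnight, then given compound or DMSO in fresh medium, triplicate, for 3 days. alamarBlue added for 3 h, fluorescence read at ex 510/em 590 nm. Viability normalized to DMSO-treated cells.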

COS-7 = experiment: Inhibition of REV7/REV3L protein interaction in African green monkey COS7 cells expressing ICL assessed as inhibition of ICL repair activity at 75 uM after 13 hrs by luciferase reporter gene assay; type: cell-based; conditions: Chlorocebus aethiops
Outline: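 COS7 cells at 80,000/well. Medium replaced after 5 h, then transfected with pGL-ICL (10 ng) or pGL4.50 (2.5 ng) plus pRL-TK, FuGENE 6. Cells trypsinized 5 h later and replated in quadruplicate with compound or DMSO. Dual firefly/Renilla luciferase read after 13 h. ICL plasmid signal normalized to non-ICL plasmid. Two-tailed unpaired t-test.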

HeLa [6] = experiment: Potentiation of cisplatin-induced anticlonogenic activity in human HeLa cells at 75 uM after 24 hrs by crystal violet staining based assay; type: functional, cell-based
Outline: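 HeLa cells at 450/well in 6-well plates, attached overnight. Cisplatin added at indicated concentrations; 24 h later, compound at 75 µM final or DMSO added for another 24 h. Medium then replaced and culture continued 6 days. Fixed in 3.7% formaldehyde, stained with 0.5% crystal violet, colonies over ~40 cells counted. Triplicate. Survival normalized to cisplatin-vehicle (0.9% NaCl) wells.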

[7] = Inhibition of C-terminal TAMRA-labeled REV3L (1875 to 1895 residues) binding to 5'-MBP-His8/3'-FLAG-tagged REV7 R124A mutant (unknown origin) expressed in Escherichia coli BL21(DE3) after 4 hrs by fluorescence polarization assay; design: species or system Homo sapiens
Outline: (§2)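 Compounds serially diluted from 10 mM DMSO stock. 4 h incubation, triplicate. Read at ex 555/em 632 nm, reported in mP. Controls: DMSO, and unlabeled REV3L peptides. Compound autofluorescence checked.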

[8] = system: Mitotic spindle assembly checkpoint protein MAD2B (Homo sapiens), Q9UI95 [R124A]; experiment: Binding affinity to 5'-MBP-His8/3'-FLAG-tagged REV7 R124A mutant (unknown origin) expressed in Escherichia coli BL21(DE3) at 200 uM by 1H waterLOGSY NMR method
Mitotic spindle assembly checkpoint protein MAD2B (Homo sapiens), Q9UI95 [R124A], sequence (Q9UI95 whole entry R124A, the tested form may be a part): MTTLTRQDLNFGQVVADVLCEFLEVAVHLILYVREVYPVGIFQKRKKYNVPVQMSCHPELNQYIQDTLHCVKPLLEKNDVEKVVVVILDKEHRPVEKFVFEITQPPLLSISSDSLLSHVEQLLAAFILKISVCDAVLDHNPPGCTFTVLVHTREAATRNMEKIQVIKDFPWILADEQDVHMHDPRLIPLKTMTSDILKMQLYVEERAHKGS

Homo sapiens [9] = species on record: Homo sapiens; experiment: Inhibition of C-terminal TAMRA-labeled REV3L (1875 to 1895 residues) binding to 5'-MBP-His8/3'-FLAG-tagged REV7 R124A mutant (unknown origin) expressed in Escherichia coli BL21(DE3) at 3 to 300 uM after 4 hrs by fluorescence polarization assay; outline: as §2

SMILES: CC[C@H](C)[C@H](NC(=O)[C@H](CCC(=O)O)NC(=O)[C@H](CCC(=O)O)NC(=O)[C@H](CCCNC(=N)N)NC(=O)[C@H](CO)NC(=O)[C@@H]1CCCN1C(=O)[C@@H]1CCCN1C(=O)[C@H](CO)NC(=O)[C@H](CCSC)NC(=O)[C@H](CC(C)C)NC(=O)[C@@H]1CCCN1C(=O)[C@H](CCCCN)NC(=O)[C@H](CC(C)C)NC(=O)[C@@H](NC(=O)[C@H](CC(N)=O)NC(=O)[C@H](C)N)[C@@H](C)CC)C(=O)N[C@@H](CCSC)C(=O)N[C@@H](C)C(=O)N[C@H](C(=O)N[C@@H](CC(C)C)C(=O)N[C@@H](CC(C)C)C(=O)O)[C@@H](C)O
- Activity (Homo sapiens [1]): Active

SMILES: CC(=O)N1CCC(Cn2cnc3scc(-c4ccco4)c3c2=O)CC1
- Activity (Homo sapiens [2]): Active
- Activity (Homo sapiens [3]): Active
- inhibition (Homo sapiens [4]): Active

SMILES: CC(=O)N1CCC(Cn2cnc3scc(-c4ccc(C)o4)c3c2=O)CC1
- Activity (HeLa [5]): Active
- inhibition (COS-7): Active
- Activity (HeLa [6]): Active
- IC50 [7]: 78 µM
- Activity [8]: Active

SMILES: CC(=O)N1CCC(Cn2cnc3scc(-c4ccc(C(=O)N5CCOCC5)o4)c3c2=O)CC1
- inhibition (Homo sapiens [9]): Active
